Assay [1] addresses T1, Acid ceramidase (Homo sapiens, UniProt Q13510).
T1 sequence (Q13510 whole entry): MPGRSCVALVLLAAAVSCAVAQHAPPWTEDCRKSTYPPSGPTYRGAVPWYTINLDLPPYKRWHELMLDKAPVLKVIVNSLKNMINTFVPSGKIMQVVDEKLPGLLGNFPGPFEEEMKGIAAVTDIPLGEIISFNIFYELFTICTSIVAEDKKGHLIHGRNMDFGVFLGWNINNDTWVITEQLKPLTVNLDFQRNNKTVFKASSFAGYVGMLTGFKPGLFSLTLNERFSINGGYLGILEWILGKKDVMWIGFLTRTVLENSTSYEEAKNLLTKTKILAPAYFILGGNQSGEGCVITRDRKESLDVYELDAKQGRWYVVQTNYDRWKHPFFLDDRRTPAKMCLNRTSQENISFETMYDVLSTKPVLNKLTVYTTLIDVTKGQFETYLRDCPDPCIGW
As to the kind of experiment: Inhibition of aCDase using RBM14C12 as substrate after 1 hr by HPLC-FD analysis.

For assay [2], the system named is A549. As to the kind of experiment: Cytotoxicity against human A549 cells after 24 hrs by MTT assay. It counts as functional. As to conditions: A549, 24 h, read-out: LD50 (the source's name). (Formazan colour is commonly taken as a measure of viable cells.)
For assay [3], the target named is T2, Sphingomyelin phosphodiesterase (Homo sapiens) (UniProt P17405).
T2 sequence (whole entry): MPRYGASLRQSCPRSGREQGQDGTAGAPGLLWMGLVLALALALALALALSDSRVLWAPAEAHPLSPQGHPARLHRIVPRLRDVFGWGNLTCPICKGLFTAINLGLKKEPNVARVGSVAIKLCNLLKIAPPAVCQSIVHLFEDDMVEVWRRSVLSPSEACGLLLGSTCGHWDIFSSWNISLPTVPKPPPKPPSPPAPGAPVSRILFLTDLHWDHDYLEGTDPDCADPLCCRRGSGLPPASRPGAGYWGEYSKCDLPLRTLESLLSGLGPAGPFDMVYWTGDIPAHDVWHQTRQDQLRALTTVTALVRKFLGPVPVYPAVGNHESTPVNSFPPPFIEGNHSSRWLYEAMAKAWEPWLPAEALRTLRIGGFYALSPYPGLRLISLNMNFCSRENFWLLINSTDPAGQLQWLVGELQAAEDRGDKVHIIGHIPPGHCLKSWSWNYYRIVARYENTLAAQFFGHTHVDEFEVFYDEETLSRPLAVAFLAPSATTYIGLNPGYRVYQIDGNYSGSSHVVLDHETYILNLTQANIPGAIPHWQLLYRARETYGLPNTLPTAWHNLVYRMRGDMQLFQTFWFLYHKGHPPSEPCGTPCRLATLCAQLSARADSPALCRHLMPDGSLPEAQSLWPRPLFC
Kind of assay: Inhibition of human aSMase using 6-hexadecanoylamino-4-methylumbelliferylphosphorylcholine as substrate at 100 uM preincubated for 30 mins prior substrate addition measured after 2 hrs by spectrophotometry.

For assay [4], the system named is A549. Kind of assay: Inhibition of SM synthase in human A549 cells using CerC6NBD as substrate preincubated for 24 hrs prior substrate addition measured after 3 hrs by HPLC-FD analysis. The assay is classed as cell-based.
Assay [5] concerns A549. Kind of assay: Effect on sphingolipidome in human A549 cells assessed as increase in dihydroceramide per 10^6 cells at 10 uM after 24 hrs by UPLC-TOF analysis relative to control (reference value: 6.5 +/- 0.42 pmol/10^6 cells). The assay is classed as functional. The procedure, abridged: (§1)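 Cells incubated with compound at 10 µM, 24 h (A549) or 14 h (HCT116); lipids then extracted and profiled. Long-chain bases and phosphates were read by LC-MS/MS (positive electrospray, selected reaction monitoring, C17-dihydrosphingosine and C17-dihydrosphingosine-1-phosphate transitions monitored). Amounts expressed as pmol per 10⁶ cells. Mean ± SD of triplicates; unpaired two-tailed t-test versus control.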

Assay [6] has as its target T1, Acid ceramidase. As to the kind of experiment: Inhibition of aCDase in Moh.pAS AcCer10X cells using RBM14C12 as substrate after 1 hr by HPLC-FD analysis. It counts as cell-based.
Assay [7] has as its system A549. Kind of assay: Effect on sphingolipidome in human A549 cells assessed as increase in total ceramides at 10 uM after 24 hrs by UPLC-TOF analysis. It counts as functional, cell-based. The procedure, abridged: as §1
Assay [8] deals with T3, Ceramide glucosyltransferase (Homo sapiens) (UniProt Q16739).
T3 sequence (whole entry): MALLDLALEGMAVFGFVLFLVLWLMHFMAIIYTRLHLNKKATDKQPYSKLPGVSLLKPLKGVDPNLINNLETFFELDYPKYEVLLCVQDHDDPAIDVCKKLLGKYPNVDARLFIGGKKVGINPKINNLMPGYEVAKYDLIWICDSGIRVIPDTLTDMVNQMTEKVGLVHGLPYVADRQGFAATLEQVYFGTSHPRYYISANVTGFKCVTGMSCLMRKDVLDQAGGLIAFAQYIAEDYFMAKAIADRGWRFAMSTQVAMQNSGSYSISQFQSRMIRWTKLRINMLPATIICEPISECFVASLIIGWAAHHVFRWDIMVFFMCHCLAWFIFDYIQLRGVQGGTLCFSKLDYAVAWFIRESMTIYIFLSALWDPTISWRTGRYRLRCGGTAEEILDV
As to the kind of experiment: Inhibition of GlcCer synthase in human A549 cells using CerC6NBD as substrate preincubated for 24 hrs prior substrate addition measured after 3 hrs by HPLC-FD analysis. It counts as cell-based.

Assay [9] has as its target Neutral ceramidase (Homo sapiens) (UniProt Q9NR71). As to the kind of experiment: Inhibition of nCDase in Moh.pAS cells using CerC12NBD as substrate after 1 hr by HPLC-FD analysis. The assay is classed as cell-based. Put shortly: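 Moh. pAS cells transfected to overexpress neutral ceramidase. Lysates (sonicated in 1 mM Tris–HCl, 0.1 mM EDTA, pH 7.5) incubated 1 h, 37 °C, with 5 µM CerC12NBD in 25 mM Tris–HCl pH 7.5, 1% sodium cholate, ±50 µM compound. Intact cells treated 4 h with 50 µM compound before lysis and assay. Read-out HPLC-fluorescence.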

Assay [10] relates to HCT-116. Kind of assay: Cytotoxicity against human HCT116 cells after 24 hrs by MTT assay. It counts as functional. As to conditions: HCT-116, 24 h, read-out: LD50 (the source's name). Put shortly:
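Cells seeded at 10⁵ cells/mL; after 24 h medium replaced with fresh medium with or without test compounds across a concentration range. Viable cells counted by MTT after 24 h of treatment. LD₅₀ (µM) obtained by regression analysis of dose–response curves from two experiments with triplicates. HCT116 kept in low-glucose DMEM with 10% FBS at 37 °C, 5% CO2; cells used at about 80% confluence.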

pIC50: −log10 of the molar value. Activity calls are given as the source filed them. No cut-off for these calls is given here.

Neutral ceramidase (Homo sapiens), sequence (Q9NR71 whole entry): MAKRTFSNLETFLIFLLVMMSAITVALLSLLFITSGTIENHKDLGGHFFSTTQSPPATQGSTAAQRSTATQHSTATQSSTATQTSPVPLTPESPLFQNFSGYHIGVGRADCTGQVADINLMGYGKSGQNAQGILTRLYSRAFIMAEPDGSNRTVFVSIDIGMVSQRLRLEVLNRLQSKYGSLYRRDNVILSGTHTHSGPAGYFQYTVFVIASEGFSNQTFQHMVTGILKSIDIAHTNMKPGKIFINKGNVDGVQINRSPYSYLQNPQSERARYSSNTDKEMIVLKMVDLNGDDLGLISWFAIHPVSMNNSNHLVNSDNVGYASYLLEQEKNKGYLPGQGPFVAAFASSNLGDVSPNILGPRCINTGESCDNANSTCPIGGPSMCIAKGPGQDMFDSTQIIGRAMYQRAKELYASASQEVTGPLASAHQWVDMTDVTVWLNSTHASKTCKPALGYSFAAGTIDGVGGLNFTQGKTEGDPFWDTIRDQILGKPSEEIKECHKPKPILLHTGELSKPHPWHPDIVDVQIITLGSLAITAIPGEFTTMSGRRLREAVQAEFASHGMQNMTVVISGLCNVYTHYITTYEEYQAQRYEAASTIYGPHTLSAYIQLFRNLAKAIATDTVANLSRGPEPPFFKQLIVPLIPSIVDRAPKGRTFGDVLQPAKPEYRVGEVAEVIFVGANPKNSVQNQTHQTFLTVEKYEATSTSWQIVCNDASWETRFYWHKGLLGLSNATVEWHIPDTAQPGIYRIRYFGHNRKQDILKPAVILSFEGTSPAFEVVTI

For orientation: pIC50 means the IC50 on a negative log10 scale, so that one unit is a factor of ten. Regarding `CCCCCCCCCCCCCS/C=C/[C@H](CO)NC(=O)CCCCCCC`, the pIC50 in assay [1] and in assay [6] was 4.11 in each case. The results for the CC50 in assay [2] and in assay [10] were 19 µM and 28 µM, respectively. The inhibition result in assay [3], in [4], in assay [8] and in assay [9] was “inactive” throughout. Also, the Activity in assay [5] was found to be 22.9 pmol. Also, in assay [7], the outcome was inactive.
Regarding `CCCCCCCCCCCCCS/C=C/[C@H](CO)NC(=O)c1ccc(C(C)(C)C)cc1`, the pIC50 in assay [1] and in assay [6] was 3.50 in each case. Further, the values for the CC50 in assay [2] and in [10] were 76 µM and 81 µM, respectively. Further, the inhibition result in assay [3], in assay [4], in assay [8] and in assay [9] was “inactive” in each case. Also, the result in assay [5] and in assay [7] was inactive.
Consider `CCCCCCCCCCCCCS/C=C/[C@H](CO)NC(=O)C(C)(C)C`, for which the pIC50 in assay [1] and in assay [6] was 4.29 each time. Moreover, the CC50 was found to be 24 µM in assay [2] and 30 µM in assay [10]. The inhibition result in assay [3], in [4], in assay [8] and in [9] was “inactive” in each case. For the same compound, the Activity in assay [5] is on record as 12.4 pmol. The result in assay [7] was inactive.

Values taken from ChEMBL document CHEMBL2021903, “3-Deoxy-3,4-dehydro analogs of XM462. Preparation and activity on sphingolipid metabolism and cell fate” (Bioorg Med Chem, 2012).
